According to ChEMBL document CHEMBL4831543, “Design of Transmembrane Mimetic Structural Probes to Trap Different Stages of γ-Secretase-Substrate Interaction” (J Med Chem, 2021):
The source made the active and inactive calls. No cut-off for these calls is given here.

Assays:
[1] = biological target: T1, Gamma-secretase (Homo sapiens) (UniProt Q96BI3+Q9NZ42+Q8WW43+P49768+Q92542+P49810); experiment: Inhibition of HPI-Bpa-Bt labelling of gamma secretase (unknown origin) expressed in HEK293 cells at 10 uM preincubated for 1.5 hrs followed by irradiation for 30 mins by Western blot analysis; assay type: cell-based; conditions: time 2.0 hrs
Outline: (§1)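 Purified γ-secretase, 2 nM, preincubated 30 min at 37 °C in assay buffer (50 mM HEPES pH 7.0, 150 mM NaCl, 0.025% DOPC, 0.1% DOPE, 0.25% CHAPSO). Biotinylated photoprobe added at 1 μM, with or without 10 μM competitor, for 1.5 h at 37 °C. UV 350 nm for 30 min on ice, streptavidin pull-down, six washes. Presenilin-1 NTF detected by western blot.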

[2] = biological target: T1, Gamma-secretase (Homo sapiens); experiment: Inhibition of TSA-Bpa-Bt labelling of gamma secretase (unknown origin) expressed in HEK293 cells at 10 uM preincubated for 1.5 hrs followed by irradiation for 30 mins by Western blot analysis; assay type: cell-based; conditions: time 2.0 hrs; outline: as §1
Gamma-secretase [3] = experiment: Inhibition of gamma secretase (unknown origin) expressed in HEK293 cells assessed as reduction of A-beta40 levels using C100-FLAG as substrate incubated for 2 hrs by sandwich ELISA; assay type: cell-based, Homo sapiens
[4] = biological target: T1, Gamma-secretase (Homo sapiens); experiment: Competitive inhibition of HPI 2 binding to gamma secretase (unknown origin); assay type: protein-complex assay
Outline: (§2)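 Cross-competition kinetics using the standard activity assay. Purified γ-secretase from suspension HEK293 cells, expressed from a tetracistronic vector, in detergent-lipid buffer (HEPES pH 7.0, DOPC, DOPE, CHAPSO). Varying concentrations of two inhibitors titrated against each other, with C100Flag held at 0.50 μM. Aβ40 measured by sandwich ELISA. Data plotted as reciprocal plots and fit to a two-inhibitor equation.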

[5] = biological target: T1, Gamma-secretase (Homo sapiens); experiment: Competitive inhibition of TSA 1 binding to gamma secretase (unknown origin); assay type: protein-complex assay; outline: as §2
Gamma-secretase [6] = experiment: Noncompetitive inhibition of gamma secretase (unknown origin) expressed in HEK293 cells assessed as reduction of A-beta40 levels using varying level of C100-FLAG as substrate incubated for 2 hrs by double reciprocal plot analysis; assay type: cell-based, Homo sapiens
Outline: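 1 nM purified γ-secretase from suspension HEK293 cells (tetracistronic pMLINK) in HEPES pH 7.0, NaCl, DOPC, DOPE, 0.25% CHAPSO. Preincubated 30 min at 37 °C, then given inhibitor in DMSO (2% final) with C100Flag at 0–4.5 μM. Reaction run 2 h at 37 °C; Aβ40 read by sandwich ELISA. Ki obtained by fitting to a noncompetitive inhibition equation.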

SMILES	inhibition [1]	inhibition [2]	IC50 (Gamma-secretase [3])	further results
CC[C@H](C)[C@H](NC(=O)[C@@H](NC(=O)[C@@H](NC(=O)C(C)(C)NC(=O)CNC(=O)[C@@H](NC(=O)OC(C)(C)C)C(C)C)C(C)C)C(C)C)C(=O)NC(C)(C)C(=O)N[C@@H](Cc1ccccc1)C(=O)N[C@H](C(=O)NC(C)(C)C(=O)NCC(=O)NCC(=O)NCC(=O)N[C@H](C(=O)N[C@@H](Cc1ccccc1)[C@H](O)CN(Cc1ccccc1)C(=O)N[C@@H](CC(C)C)C(=O)N[C@H](C(N)=O)C(C)C)C(C)C)C(C)C	Active	Active	–	–
COC(=O)[C@@H](NC(=O)[C@H](CC(C)C)NC(=O)N(Cc1ccccc1)C[C@@H](O)[C@H](Cc1ccccc1)NC(=O)[C@@H](NC(=O)OC(C)(C)C)C(C)C)C(C)C	inactive	Active	–	inhibition [4]: inactive
CC[C@H](C)[C@H](NC(=O)[C@@H](NC(=O)[C@@H](NC(=O)C(C)(C)NC(=O)CNC(=O)[C@@H](NC(=O)OC(C)(C)C)C(C)C)C(C)C)C(C)C)C(=O)NC(C)(C)C(=O)N[C@H](C(=O)N[C@H](C(=O)NC(C)(C)C(=O)NCCCCCCCCCCCC(=O)N[C@H](C(=O)N[C@@H](Cc1ccccc1)[C@H](O)CN(Cc1ccccc1)C(=O)N[C@@H](CC(C)C)C(=O)N[C@H](C(N)=O)C(C)C)C(C)C)C(C)C)[C@@H](C)O	–	–	0.87 nM	–
CC[C@H](C)C(NC(=O)[C@@H](NC(=O)C(C)(C)NC(=O)[C@@H](NC(=O)[C@H](Cc1ccccc1)NC(=O)C(C)(C)NC(=O)[C@@H](NC(=O)[C@@H](NC(=O)[C@@H](NC(=O)C(C)(C)NC(=O)CNC(=O)[C@@H](NC(=O)OC(C)(C)C)C(C)C)C(C)C)C(C)C)[C@@H](C)CC)C(C)C)C(C)C)C(=O)N[C@H](C(=O)N[C@H](C(=O)N[C@@H](Cc1ccccc1)[C@H](O)CN(Cc1ccccc1)C(=O)N[C@@H](CC(C)C)C(=O)N[C@H](C(N)=O)C(C)C)C(C)C)C(C)C (some centres not stated)	–	–	58.9 nM	–
CC[C@H](C)[C@H](NC(=O)[C@@H](NC(=O)[C@@H](NC(=O)C(C)(C)NC(=O)CNC(=O)[C@@H](NC(=O)OC(C)(C)C)C(C)C)C(C)C)C(C)C)C(=O)NC(C)(C)C(=O)N[C@H](C(=O)N[C@H](C(=O)NC(C)(C)C(=O)NCCCCCCCCCCC(=O)N[C@H](C(=O)N[C@@H](Cc1ccccc1)[C@H](O)CN(Cc1ccccc1)C(=O)N[C@@H](CC(C)C)C(=O)N[C@H](C(N)=O)C(C)C)C(C)C)C(C)C)[C@@H](C)O	–	–	0.7 nM	Ki (Gamma-secretase [6]): 0.65 nM
CC[C@H](C)[C@H](NC(=O)[C@@H](NC(=O)[C@@H](NC(=O)C(C)(C)NC(=O)CNC(=O)[C@@H](NC(=O)OC(C)(C)C)C(C)C)C(C)C)C(C)C)C(=O)NC(C)(C)C(=O)N[C@H](C(=O)N[C@H](C(=O)NC(C)(C)C(=O)NCCCCCCCCC(=O)N[C@H](C(=O)N[C@@H](Cc1ccccc1)[C@H](O)CN(Cc1ccccc1)C(=O)N[C@@H](CC(C)C)C(=O)N[C@H](C(N)=O)C(C)C)C(C)C)C(C)C)[C@@H](C)O	–	–	1.1 nM	–
CC[C@H](C)[C@@H](NC(=O)[C@H](NC(=O)[C@H](NC(=O)C(C)(C)NC(=O)CNC(=O)[C@H](NC(=O)OC(C)(C)C)C(C)C)C(C)C)C(C)C)C(=O)NC(C)(C)C(=O)N[C@@H](C(=O)N[C@@H](C(=O)NC(C)(C)C(=O)NCCCCCCCCCCC(=O)N[C@H](C(=O)N[C@@H](Cc1ccccc1)[C@H](O)CN(Cc1ccccc1)C(=O)N[C@@H](CC(C)C)C(=O)N[C@H](C(N)=O)C(C)C)C(C)C)C(C)C)[C@@H](C)O	Active	Active	–	inhibition [5]: Active; inhibition [4]: Active

Continued, in another order:

inhibition [1]	inhibition [2]	IC50 (Gamma-secretase [3])	SMILES	further results
–	–	7.5 nM	CC[C@H](C)[C@H](NC(=O)[C@@H](NC(=O)[C@@H](NC(=O)C(C)(C)NC(=O)CNC(=O)[C@@H](NC(=O)OC(C)(C)C)C(C)C)C(C)C)C(C)C)C(=O)NC(C)(C)C(=O)N[C@H](C(=O)N[C@H](C(=O)NC(C)(C)C(=O)N[C@H](C(=O)N[C@@H](Cc1ccccc1)[C@H](O)CN(Cc1ccccc1)C(=O)N[C@@H](CC(C)C)C(=O)N[C@H](C(N)=O)C(C)C)C(C)C)C(C)C)[C@@H](C)O	–
–	–	1.5 nM	CC[C@H](C)[C@H](NC(=O)[C@@H](NC(=O)[C@@H](NC(=O)C(C)(C)NC(=O)CNC(=O)[C@@H](NC(=O)OC(C)(C)C)C(C)C)C(C)C)C(C)C)C(=O)NC(C)(C)C(=O)N[C@H](C(=O)N[C@H](C(=O)NC(C)(C)C(=O)NCCCCCCC(=O)N[C@H](C(=O)N[C@@H](Cc1ccccc1)[C@H](O)CN(Cc1ccccc1)C(=O)N[C@@H](CC(C)C)C(=O)N[C@H](C(N)=O)C(C)C)C(C)C)C(C)C)[C@@H](C)O	–
–	–	3.2 nM	CC[C@H](C)[C@H](NC(=O)[C@@H](NC(=O)[C@@H](NC(=O)C(C)(C)NC(=O)CNC(=O)[C@@H](NC(=O)OC(C)(C)C)C(C)C)C(C)C)C(C)C)C(=O)NC(C)(C)C(=O)N[C@H](C(=O)N[C@H](C(=O)NC(C)(C)C(=O)NCCCCC(=O)N[C@H](C(=O)N[C@@H](Cc1ccccc1)[C@H](O)CN(Cc1ccccc1)C(=O)N[C@@H](CC(C)C)C(=O)N[C@H](C(N)=O)C(C)C)C(C)C)C(C)C)[C@@H](C)O	–
–	–	6 nM	CC[C@H](C)[C@H](NC(=O)[C@@H](NC(=O)[C@@H](NC(=O)C(C)(C)NC(=O)CNC(=O)[C@@H](NC(=O)OC(C)(C)C)C(C)C)C(C)C)C(C)C)C(=O)NC(C)(C)C(=O)N[C@H](C(=O)N[C@H](C(=O)NC(C)(C)C(=O)NCCC(=O)N[C@H](C(=O)N[C@@H](Cc1ccccc1)[C@H](O)CN(Cc1ccccc1)C(=O)N[C@@H](CC(C)C)C(=O)N[C@H](C(N)=O)C(C)C)C(C)C)C(C)C)[C@@H](C)O	–
–	–	34.8 nM	CC[C@H](C)[C@H](NC(=O)[C@@H](NC(=O)[C@@H](NC(=O)C(C)(C)NC(=O)CNC(=O)[C@@H](NC(=O)OC(C)(C)C)C(C)C)C(C)C)C(C)C)C(=O)NC(C)(C)C(=O)N[C@H](C(=O)N[C@H](C(=O)NC(C)(C)C(=O)OC)C(C)C)[C@@H](C)O	–
Active	inactive	–	CC[C@H](C)[C@H](NC(=O)[C@@H](NC(=O)[C@@H](NC(=O)C(C)(C)NC(=O)CNC(=O)[C@@H](NC(=O)OC(C)(C)C)C(C)C)C(C)C)C(C)C)C(=O)NC(C)(C)C(=O)N[C@@H](Cc1ccccc1)C(=O)N[C@H](C(=O)NC(C)(C)C(=O)OC)C(C)C	inhibition [5]: inactive
